Shown are actives, neighbours in structure and some others; about 2.9% of the full set was active somewhere.
MEKK3 PB1 HTS: modulators (inhibitors or enhancers) of MEK5 binding to human MEKK3 PB1 domain. Q99759. bead-based flow cytometry, Alexa488-MEK5 binding to MEKK3; actives lie on both sides; 0 = blocked by unlabeled MEK5, 100 = vehicle. binding response (% of control), % at 10 µM. 290,000 tested, 1.4% active. AID 1529;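 active = binding response more than 3 SD above or below the average of its plate-row segment, actives on both sides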;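 note: Alexa488 bead fluorescence after subtracting the streptavidin-only scavenger bead signal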
Beta2AR agonist: agonists of human beta-2 adrenergic receptor inducing internalization; P07550; Am2.2-beta2AR cells, FAP receptor internalization, flow cytometry; response, % (test concentration not listed); 340,000 tested, 0.43% active;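 active = response above a set limit, near 3 SD of response in nonfluorescent compounds, cut at about 42% in these data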
MEKK2 WT-MEK5: raises or lowers MEK5 binding to wildtype human MEKK2 PB1 domain | binding response (% of control), % at 10 µM | bead flow cytometry, Alexa488-MEK5 binding to MEKK2 WT; actives lie on both sides | 290,000 tested, 1.1% active | Q9Y2U5; in the data active = binding response below about 67% or above about 130%
Dynein transport: blocks dynein driven cargo transport along microtubules; 3617.4 mouse cells, GR-EGFP nuclear translocation imaging; test concentration mostly 20 µM; stimulated with dexamethasone, 1 µM; hits give low values; z-score, hits read low; 220,000 tested, 0.47% active;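 active = plate z-score of nuclear minus cytoplasmic receptor signal below a set negative limit, without overly bright fluorescence or cell loss, cut at about -3.5 in these data, passing the limit was not always enough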;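 note: z-score of nuclear minus cytoplasmic ring GR-EGFP intensity difference per well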
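Also added: dexamethasone, 1.0 µM final. Medium: tet-free, stripped-serum medium. Detection: fixed, Hoechst-stained cells imaged at 10x for EGFP. Read-out: nuclear-to-cytoplasmic GR-EGFP distribution per well. Times: induction 48 h, compound 1 h, agonist 30 min.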
MEKK2 mut-MEK5: signal of MEK5 binding to mutant human MEKK2 PB1 domain; bead flow cytometry, Alexa488-MEK5 binding to MEKK2 mutant; percent response, % at 10 µM; 290,000 tested, 0.35% active; AID 1530; in the data active = percent response above about 24%, passing the limit was not always enough
ATG4B inh: blocks human ATG4B protease cleavage of LC3 substrate; ATG4B cleavage of LC3-PLA2, NBD-HPC fluorescence, 1 h; 340,000 tested, 0.51% active; inhibition, % at 8.33 µM; Q9Y4P1; in the data active = inhibition above about 40%
Target sequence (Q9Y4P1 whole entry, looked up): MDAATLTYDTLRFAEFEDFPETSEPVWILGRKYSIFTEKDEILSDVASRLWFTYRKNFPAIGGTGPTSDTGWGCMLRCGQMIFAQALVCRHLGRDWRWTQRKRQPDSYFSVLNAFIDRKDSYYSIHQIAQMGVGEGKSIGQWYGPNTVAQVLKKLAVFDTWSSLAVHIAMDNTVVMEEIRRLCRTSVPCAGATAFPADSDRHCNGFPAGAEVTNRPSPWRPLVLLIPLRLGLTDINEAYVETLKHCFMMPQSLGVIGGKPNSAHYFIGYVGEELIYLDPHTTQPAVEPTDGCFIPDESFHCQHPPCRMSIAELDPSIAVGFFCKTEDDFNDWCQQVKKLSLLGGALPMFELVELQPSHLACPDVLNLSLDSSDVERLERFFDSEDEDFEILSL
MEKK2wt confirm: raises or lowers MEK5 binding to wildtype human MEKK2, retest; shares compounds with MEKK3 PB1 HTS; bead flow cytometry, Alexa488-MEK5 binding to MEKK2 WT; actives lie on both sides; binding response (% of control), % at 10 µM; 5,900 tested, 2.4% active; AID 1892; in the data active = binding response below about 16% or above about 210%; inactive = in between
MEKK2mut-MEK5: signal of MEK5 binding to mutant human MEKK2, retest | shares compounds with MEKK3 PB1 HTS | bead flow cytometry, Alexa488-MEK5 binding to MEKK2 mutant | percent response, % at 10 µM | 5,900 tested, 2% active | AID 1893; in the data active = percent response mostly above about 71%, no sharp cut-off; inactive = mostly below about 38%;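 note: higher means compound restores mutant binding toward wildtype level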
MEKK3 confirm: MEKK3-MEK5 PB1 inhibition, single concentration confirmation. shares compounds with MEKK3 PB1 HTS. bead flow cytometry, Alexa488-MEK5 binding to MEKK3; hits give low values. binding response (% of control), % at 10 µM. 5,900 tested, 1.8% active. AID 1894;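 active = binding response below 72% of control, or above a set upper limit, though filed actives all read lower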;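 note: lower values mean stronger disruption of MEK5 binding to MEKK3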
Numbers stand for hits; 0 = inactive; - = no result shown; [ ] = dose if it differs, or a comment.

SMILES | MEKK3 PB1 HTS | Beta2AR agonist | MEKK2 WT-MEK5 | Dynein transport | MEKK2 mut-MEK5 | ATG4B inh | MEKK2wt confirm | MEKK2mut-MEK5 | MEKK3 confirm
O=C(Nc1ccc(S(=O)(=O)NCc2ccccc2)cc1)c1ccccc1[N+](=O)[O-] | 158.0 | 0 | 0 | 0 | 0 | 0 | 0 | 0 | 0
COC(=O)CCC(=O)OC1(C)C(=O)C2=CN(Cc3ccc4c(c3)OCO4)C(c3ccc(OC)cc3)=CC2=C(Br)C1=O (stereo not drawn) | 0 | 0 | - | - | 53 | 0 | 0 | 0 | 0
CCOc1ccc(S(=O)(=O)N2CCN(C(=O)c3cc4ccccc4o3)CC2)cc1 | - | 0 | - | - | - | 0 | - | - | -
CCC(CC)c1nnc(NC(=O)C2CC(=O)N(c3ccc4c(c3)OCCO4)C2)s1 (stereo not drawn) | 135 | 0 | 0 | 0 | 0 | 0 | 0 | 0 | 61
COc1ccc(NC(=O)COc2nsnc2N2CCCCC2)cc1 | 27[inhibitor] | 0 | 44[inhibitor] | 0 | 0 | 0 | 0 | 0 | 0
COc1ccc(C2C(C(=O)Nc3cc(C)on3)c3ccccc3C(=O)N2C)cc1OC (stereo not drawn) | 0.0[inhibitor] | 0 | 0.0[inhibitor] | 0 | 0 | 0 | 0 | 0 | 0
Cc1cc(C)cc(NC(=S)NCc2cccnc2)c1 | 142 | 0 | 0 | 0 | 0 | 0 | 0 | 0 | 0
CCCC(=O)NC(NC(=S)Nc1ccc(S(N)(=O)=O)cc1)C(Cl)(Cl)Cl (stereo not drawn) | 131 | 0 | 0 | 0 | 0 | 0 | 0 | 0 | 0
CC1NC(=O)NC1CCCCCC(=O)NCCc1ccccc1 (stereo not drawn) | 1.0[inhibitor] | 0 | -2.0[inhibitor] | 0 | 0 | 0 | 0 | 0 | 0
Cc1ccc(Nc2cc(C)nc(NCc3ccccc3)n2)cc1 | 0 | 0 | 151.0 | 0 | 0 | 0 | 0 | 0 | 0
CCC(=O)N1CCc2cc(Br)cc(S(=O)(=O)NCCN3CCCCC3CC)c21 (stereo not drawn) | 57[inhibitor] | 0 | 0 | 0 | 0 | 0 | 0 | 0 | 0
CCOC(=O)c1c(C)[nH]c(C(=O)NCc2ccco2)c1C | 143 | - | 0 | 0 | 0 | - | 0 | 0 | 0
Fc1ccc(-c2csc(=S)[nH]2)cc1 | 0 | 0 | 0 | 0 | 0 | 0 | - | - | -
Cc1cc(NC(=O)c2ccc(F)cc2F)n(-c2nc3ccccc3[nH]2)n1 | 0 | 0 | 0 | 0 | 0 | 0 | - | - | -
CSc1ccc(/C=C/C(=O)NC(=O)c2ccccc2O)cc1 | 128.0 | 0 | 0 | 0 | 0 | 0 | 0 | 0 | 0
Cc1cc(C)cc(OCC(=O)OCC(=O)c2cc(C)n(C3CC3)c2C)c1 | 0 | 0 | 0 | - | 0 | 0 | - | - | -
COc1ccc(-c2cc(=O)c3c(O)c(OC)c(OC)c(OC)c3o2)cc1 | - | 0 | - | - | - | 0 | - | - | -
O=C(Cc1coc2ccc3ccccc3c12)NC1CCCc2ccccc21 (stereo not drawn) | 135.0 | 0 | 0 | 0 | 0 | 0 | 0 | 0 | 0
CCOC(=O)C1CCN(C(=O)c2c(-c3c(F)cccc3Cl)noc2C)CC1 | 127 | 0 | 0 | 0 | 0 | 0 | 0 | 0 | 0
COc1ccc([C@@]23Oc4cc(OC)cc(OC)c4[C@]2(O)[C@H](O)[C@H](C(=O)N(C)C)[C@H]3c2ccccc2)cc1 | - | 0 | - | - | - | 0 | - | - | -
CCC(C)(C)NC(=O)CN(C(=O)C(=O)Nc1ccc2c(c1)OCCO2)N1CCOCC1 | 0 | 0 | 0 | - | 0 | 0 | - | - | -
CCOc1ccc(Nc2nc(Cl)nc(NCCO)n2)cc1 | 131 | 0 | 0 | 0 | 0 | 0 | 0 | 0 | 0
CCOCC(=O)Nc1cccc(C(=O)OCC)c1 | 0 | 0 | 0 | 0 | 0 | 0 | - | - | -
CC1=C(C)CC(C(=O)c2ccccc2)C(C(=O)O)C1 (stereo not drawn) | 0 | 0 | 0 | 0 | 0 | 0 | - | - | -
COc1ccc(NC(=O)Cc2c(Sc3ccccc3)c3ccccc3n2C)cc1 | 154.0 | 0 | 0 | 0 | 0 | 0 | 0 | 0 | 0
SMILES | MEKK3 PB1 HTS | Beta2AR agonist | MEKK2 WT-MEK5 | Dynein transport | MEKK2 mut-MEK5 | ATG4B inh | MEKK2wt confirm | MEKK2mut-MEK5 | MEKK3 confirm
CCN1CCN(CCCNC(=O)c2cc3c(s2)-c2ccccc2OC3)CC1 | 0 | 0 | 0 | - | 0 | 0 | - | - | -
COC(=O)CC1Oc2ccc(C)cc2NC1=O (stereo not drawn) | 16[inhibitor] | 0 | 19[inhibitor] | 0 | 0 | 0 | 0 | 0 | 0
N=c1c2c(-c3ccccc3)c(-c3ccccc3)n(Cc3ccco3)c2ncn1CCCN1CCOCC1 | 0 | 0 | 149.0 | 0 | 0 | 0 | 0 | 0 | 0
CCN1CCN(Cc2ccc(NC(=O)c3cc(NC(=O)c4cnnc5ccccc45)cc(OC)c3)cc2C(F)(F)F)CC1 | 0 | 0 | 142 | 0 | 0 | 0 | 0 | 0 | 0
C=CCn1c(C)c(/C=C/c2cc[n+](C)cc2)c2ccccc21 | 0 | 0 | 0 | - | 62 | 0 | 0 | 0 | 0
Cc1csc(=O)n1CCC(=O)OCc1nnc(-c2ccc(Cl)cc2)o1 | - | 0 | - | - | - | 0 | - | - | -
CCCn1ncc(CN2CCC(C(=O)Nc3cccc(-c4cccc(F)c4)c3)CC2)c1C | 0 | 0 | 144 | - | 0 | 0 | 0 | 0 | 0
Cc1cccc(NC(=O)COC(=O)Cc2cccc(C(F)(F)F)c2)c1C | 145 | 0 | 0 | 0 | 0 | 0 | 0 | 0 | 0
COC(=O)c1cc(-c2ccc(Br)cc2)c2c(=O)n(C)c(=O)n(C)c2n1 | 0 | 0 | 0 | - | 0 | 0 | - | - | -
CCC(=O)c1ccc(OCC(O)CN2CCN(C(c3ccccc3)c3ccccc3)CC2)cc1 (stereo not drawn) | 0 | 0 | 158 | 0 | 0 | 0 | 0 | 0 | 0
CC(=O)C[C@@H](O)CC(=O)[C@@H]1OC(=O)[C@@H](C)C/C=C\Cc2ccccc21 | - | 0 | - | - | - | - | - | - | -
COc1ccccc1N1CCN(CCCNC(=O)Nc2ccccc2C)CC1 | 0 | 0 | 0 | 0 | 29 | 0 | 0 | 0 | 0
O=C(c1ccc(F)cc1)N1CCN2C(=O)c3ccccc3C12c1ccc(Cl)cc1 (stereo not drawn) | 0 | 0 | 0 | 0 | 0 | 0 | - | - | -
CN(C)S(=O)(=O)c1cccc(NC(=O)CSc2nc3ccccc3n2-c2ccccc2)c1 | 153 | 0 | 0 | 0 | 0 | 0 | 0 | 0 | 0
COc1ccc(C(=O)COc2ccc3ccc(=O)oc3c2)cc1 | 0 | 0 | 0 | 0 | 0 | 0 | - | - | -
